IMP-1 inhibitor: inhibitors of Pseudomonas aeruginosa IMP-1 metallo-beta-lactamase. purified IMP-1, nitrocefin hydrolysis, epi-absorbance fluorescence. inhibition, % at 5.6 µM. actives 0.45% (n = 290,000). AID 1556;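 active = inhibition above the mean plus 3 SD of all compounds in the same screening run, cut at about 4.5% in these data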;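 also: 0% = IMP-1 with DMSO and 100% = DMSO wells lacking enzyme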
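System – purified recombinant IMP-1 beta-lactamase · Input – IMP-1 dispensed at 0.2 nM · Timing – 15 min preincubation plus 25 min reaction at 25 °C · Signal – Epi-absorbance fluorescence, 480 nm excitation, 530 nm emission · Measure – percent IMP-1 inhibition derived from blank-referenced optical density · Controls – Enzyme-plus-DMSO low control, enzyme-free DMSO high control · Replication – singlicate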
Runt-CBFb FRET: inhibitors of human RUNX1 Runt domain binding to CBFb. actives 0.46% (n = 220,000). Cerulean-Runt/Venus-CBFb FRET ratio 530/480, 1 h. inhibition, % at 20 µM. Q01196+Q13951;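 active = inhibition over about 50% at 20 µM in the single-dose screen, limit read from the data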;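 also: 0% = DMSO wells and 100% = excess unlabeled CBFb competitor control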
Target sequence (Q01196 whole entry, looked up, the tested form may be a part): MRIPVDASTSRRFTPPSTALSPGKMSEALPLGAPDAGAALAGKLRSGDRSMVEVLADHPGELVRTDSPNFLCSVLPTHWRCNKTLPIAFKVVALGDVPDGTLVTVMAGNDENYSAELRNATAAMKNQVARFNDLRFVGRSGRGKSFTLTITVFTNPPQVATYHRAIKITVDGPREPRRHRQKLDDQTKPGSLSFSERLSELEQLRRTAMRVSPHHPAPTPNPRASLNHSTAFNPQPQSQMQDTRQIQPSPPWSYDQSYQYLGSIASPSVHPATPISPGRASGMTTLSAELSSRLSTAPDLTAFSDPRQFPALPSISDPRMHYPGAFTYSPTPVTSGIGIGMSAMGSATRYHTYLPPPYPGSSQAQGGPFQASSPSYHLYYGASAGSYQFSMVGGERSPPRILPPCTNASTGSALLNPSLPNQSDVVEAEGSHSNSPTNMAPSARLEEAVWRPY
Target sequence (Q13951 whole entry, looked up, the tested form may be a part): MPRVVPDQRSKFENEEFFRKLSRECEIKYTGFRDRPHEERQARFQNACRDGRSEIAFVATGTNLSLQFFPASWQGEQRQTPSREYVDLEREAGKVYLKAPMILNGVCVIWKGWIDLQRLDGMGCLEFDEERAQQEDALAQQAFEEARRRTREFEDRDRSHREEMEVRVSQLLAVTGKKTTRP
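Assay system: Cerulean-tagged RUNX1 Runt domain (FRET donor) fusion protein / Amount: 100 nM each of Venus-CBFb and Cerulean-Runt domain / Medium: Tris buffer pH 7.5 with salts and BSA / Also added: Venus-CBFb 100 nM / Schedule: 1 h complex formation plus 1 h compound treatment, room temperature / Signal: FRET fluorescence / Read-out: loss of energy transfer signal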
RanGTP-Imp inh: inhibitors of RanGTP-importin-beta interaction, primary screen, biochemical, FRET, CFP-Ran, YFP-importin-beta, homogeneous; cell-free CFP-Ran/YFP-importin-beta FRET ratio; inhibition, % (no concentration beside the values); actives 1.1% (n = 300,000); AID 2216;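 active = more than half of the replicate wells show a fall in the fluorescence ratio signal beyond about 16%, limit read from the data, passing the limit was not always enough; inconclusive = exactly half of the replicate wells pass the set limit; inactive = fewer than half of replicates pass the limit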;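 also: 0% = DMSO wells and 100% = Ran loaded with GDP instead of GTP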
VIM-2 inh: inhibitors of Pseudomonas aeruginosa VIM-2 metallo-beta-lactamase; purified VIM-2, nitrocefin hydrolysis, epi-absorbance fluorescence; inhibition, % at 5.6 µM; actives 0.89% (n = 290,000);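 active = inhibition above the mean of all tested compounds plus 3 SD, cutoff set per screening run, cut at about 7.5% in these data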;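 also: red hydrolysis product quenches plate fluorescence so inhibitors raise well fluorescence; 0% = enzyme with DMSO and 100% = DMSO without enzyme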
Runt-SMMHC FRET: Runt domain-CBFb-SMMHC interaction inhibition; Cerulean-Runt/Venus-CBFb-SMMHC FRET ratio 530/480, 1 h; inhibition, % at 20 µM; actives 0.74% (n = 220,000);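 active = mean inhibition across duplicate retests at 20 µM reaching about 50%, limit read from the data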;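 also: 0% = DMSO wells and 100% = wells with excess untagged CBFb-SMMHC; inhibitors lower the FRET ratio by blocking Runt binding to CBFb-SMMHC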
Active calls of the source: *; ? = inconclusive; . = not tested or not shown. Rows were chosen to be rich in hits. Some 2.6% of all compounds tested hit in one or more screens of this group.

SMILES	IMP-1 inhibitor	Runt-CBFb FRET	RanGTP-Imp inh	VIM-2 inh	Runt-SMMHC FRET
COc1ccc2c(c1)c(C(=O)CN1CCN(C(=O)c3ccco3)CC1)c(C)n2C	-3	-3	19*	1	-38
CCOC(=O)C1=C(C)N=C2SC(C(=O)OC)=CC(=O)N2C1c1cc(OC)c(OC)c(OC)c1 (stereo not drawn)	1	-7	2	2	-2
CCN(CC(=O)Nc1ccc(N2CCOCC2)cc1)C(=O)c1ccc(C(F)(F)F)cc1	-3	-1	-2	-3	-1
Cc1ccc(S(=O)(=O)c2c(C)cc(C)[nH]c2=O)c(C)c1	0	.	3	1	.
O=C(CSc1nc2ccccc2s1)NNC(=S)Nc1ccccc1	-4	8	0	9.7*	16
O=C1C(=O)N(Cc2ccncc2)C(c2ccccc2F)/C1=C(\O)c1ccc2c(c1)OCCO2 (stereo not drawn)	-4	.	1	11*	.
Cc1ccc(C(=O)Nc2cccc(C(F)(F)F)c2)cc1NC(=O)c1csc(-c2ccncc2)n1	.	-4	0	.	-6
COc1ccccc1/C=C(/NC(=O)c1ccccc1)C(=O)NCCCn1ccnc1	-1	.	1	-1	.
Cc1cccn2c(=O)c3cc(C(=O)NCc4ccco4)c(=N)n(CCOCCO)c3nc12	0	.	155*	4	.
Cc1oc(-c2cccc3ccccc23)nc1CN1CCN(c2ncnc3ccccc23)CC1	-2	-3	-2	-2	1
N#Cc1c(N)sc2c1CCN(CCc1ccccc1)C2	1	105*	46*	0	88*
CN(Cc1ccccc1OCCO)CC1CCCN(CCc2ccc(Cl)cc2)C1 (stereo not drawn)	-3	.	3	0	.
O=C(O)c1ccc[n+](Cc2ccc([N+](=O)[O-])cc2)c1	.	.	12*	.	.
COc1ccc(S(=O)(=O)N(C(=O)c2ccco2)c2cc3sc(=O)oc3c3ccccc23)cc1	-4	9	4	-3	43
COc1ccccc1/C=C/C=C1\Oc2c(ccc(O)c2CN2CCN(CCO)CC2)C1=O	27*	-362	-431	2	-170
Cc1ccc(N2C(=O)c3cccc4c(C(=O)O)ccc(c34)C2=O)cc1	-1	-3	1	1	0
CCOC(=O)c1c(Nc2ccccc2)sc(/C=C2\C=Nc3ccccc32)c1O	3	-48	43*	-2	-50
COc1cccc(NC(=O)Cn2c3ccc(F)cc3c3nc4n(c(=O)c32)CCCS4)c1	6.5*	.	-1	1	.
Cc1ccc(C)c(NC(=S)NCCc2ccc(F)cc2)c1	20*	-1	3	-2	-4
COc1cc(OC)cc(-n2nc(C(=O)NCCCN3CCOCC3)c3ccccc3c2=O)c1	-1	0	.	1	1
CCN(CC)CCN1C(=O)C(O)=C(C(=O)c2cccs2)C1c1ccccn1 (stereo not drawn)	-6	5	68*	-3	-2
O=C(c1nc2n(n1)C(c1ccc(Cl)cc1)C=C(c1ccccc1)N2)N1CCOCC1 (stereo not drawn)	-3	-16	-67	-2	62*
Cc1ccc(NC(=O)CN(C)S(=O)(=O)c2cccs2)cc1C	-3	0	1	-2	0
CC(C)n1nc(C(=O)Nc2nc3ccccc3[nH]2)c2ccccc2c1=O	-4	103*	-1	-1	2
O=C(O)COc1ccccc1Cc1ccccc1	-4	88*	0	-1	143
SMILES	IMP-1 inhibitor	Runt-CBFb FRET	RanGTP-Imp inh	VIM-2 inh	Runt-SMMHC FRET
Cc1cc(C(C)C)n2c(nc3ccccc32)c1C#N	0	6	?	1	8
COC(=O)c1cc2c(-c3ccccc3)cc3ccccn3c-2c1C(=O)OC	-4	38	-1	1	54*
Cc1ccc(C)c(Nc2nc(-c3ccncc3)nc3ccccc23)c1	-4	.	-2	-2	.
CCCCCCc1cc2cc(S(=O)(=O)c3ccc(C)cc3)c(=O)oc2cc1O	0	6	163*	-1	81
O=C(O)c1ccccc1C(=O)NCc1cccnc1	-1	-2	-2	-2	4
COc1cc2c(cc1OC)-c1cc(Nc3cccc(C)c3)nc(=O)n1CC2	-2	.	0	7	.

Bioassay records: PubChem, several laboratories
